Measurements gathered from unrelated publications.
Compare with care: the assays were run in different laboratories.
CDK9: Cyclin-dependent kinase 9 (CDK9, Homo sapiens, UniProt P50750)
SGK2: Serine/threonine-protein kinase Sgk2 (SGK2, Homo sapiens, UniProt Q9HBY8)
CDK1: Cyclin-dependent kinase 1 (CDK1, Homo sapiens, UniProt P06493)

The inhibition of `CN1C(=O)CCC(N2C(=O)c3cc4c(cc3C2=O)CN(CCCCCCCC(=O)N2CCC(C(=O)Nc3ncc(SCc5ncc(C(C)(C)C)o5)s3)CC2)C4)C1=O` (stereo not shown) is reported as 5.1% (CDK9; protein level, degrader, western blot; TC-71; 25 nM).
`C#Cc1cc(-c2cc(Nc3nc(N[C@@H](C)c4ccc(F)cn4)ncc3Cl)n[nH]2)ccc1C=O` gave an inhibition of 4.48% (SGK2; enzyme activity, inhibitor; 0.2 µM).
`C1=C/COCc2cc(ccc2OCCN2CCCC2)Nc2nccc(n2)-c2cccc(c2)COC/1` gave a remaining binding of 80% (Tyrosine-protein kinase Mer (MERTK, Homo sapiens, UniProt Q12866); binding; 0.1 µM).
`CC(C)(C)c1cnc(CSc2cnc(NC(=O)C3CCN(C(=O)CCCCCCN4Cc5cc6c(cc5C4)C(=O)N(C4CCC(=O)NC4=O)C6=O)CC3)s2)o1` (stereo not shown) has an inhibition of 95.8% (CDK9; protein level, degrader, western blot; TC-71; 25 nM).
For `CC(=O)ON=C1C=CC(=C(C#N)c2ccccc2)C=C1`, the activity vs control was 99% (Dual specificity protein kinase CLK1 (Clk1, Mus musculus, UniProt P22518); enzyme activity, inhibitor, ADP detection; 20 µM).
For `CCN(CC)CCNC(=O)c1ccc(NCN2C(=O)NC(c3ccccc3)(c3ccccc3)C2=O)cc1`, the inhibition was 43.6% (Mitogen-activated protein kinase 3 (MAPK3, Homo sapiens, UniProt P27361); enzyme activity, inhibitor, ADP detection; 10 µM).
With `CCCCC(=O)Nc1ccc(-c2ccc3ncn(CCC)c(=O)c3c2)cn1` the remaining binding was 100% (SGK2; binding, competition with immobilised ligand; 0.5 µM).
`COc1ccc2oc(-c3ccc4nc(N)oc4c3)c/c(=N\c3ccccc3NC(=O)CCN)c2c1` gave a remaining binding of 103% (5'-AMP-activated protein kinase catalytic subunit alpha-2 (PRKAA2, Homo sapiens, UniProt P54646); binding; 1 µM).
`C[C@]1(O)CCCN(c2nc(Nc3ccc(S(=O)(=O)N[C@H]4CC[C@H](CN5CCN(c6ccc(C7CCC(=O)NC7=O)cc6F)CC5)CC4)cc3F)ncc2C(F)(F)F)C1` (stereo partly shown) gave a Dmax of 82% (CDK1; protein level, degrader, western blot; TOV21G).
`CC(C)(C)c1cnc(CSc2cnc(NC(=O)C3CCN(C(=O)CCCCCCCCCN4Cc5cc6c(cc5C4)C(=O)N(C4CCC(=O)NC4=O)C6=O)CC3)s2)o1` (stereo not shown) has an inhibition of 91.8% (CDK9; protein level, degrader, western blot; TC-71; 25 nM).
`Cc1cc2c(C(N)=O)c(N)n(-c3c(C)ccc(O)c3C)c2nc1C` gave an inhibition of 101% (Proto-oncogene tyrosine-protein kinase Src (SRC, Homo sapiens, UniProt P12931); enzyme activity, inhibitor, TR-FRET; 10 µM).
With `C[C@]1(O)CCCN(c2nc(Nc3ccc(S(=O)(=O)N[C@H]4CC[C@H](CN5CCN(c6ccc(C7CCC(=O)NC7=O)c(F)c6)CC5)CC4)cc3F)ncc2C(F)(F)F)C1` (stereo partly shown) the Dmax was 73% (CDK1; protein level, degrader, western blot; TOV21G).
`NC/C(=C\F)COc1cccc(Cn2c(=S)[nH]c(=O)c3[nH]cnc32)c1` gave a remaining activity of -4.18% (Myeloperoxidase (Mus musculus, UniProt P11247); enzyme activity, inhibitor; 10 µM).
